This is one part of a sample in which hits are shown more often than they occur.
Cdc25B block – inhibitors of Cdc25B phosphatase catalytic domain, primary screen, biochemical, OMFP fluorescence. recombinant Cdc25B, OMFP fluorescence Ex485/Em525. inhibition, %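 (compounds tested at 10 µM final in the well)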. 0.1% of 65,000 active. AID 368, 2006; in the data active = inhibition above about 50%
HePTP inh – inhibitors of human HePTP phosphatase, primary screen, biochemical, absorbance, leukemia target; Tyrosine-protein phosphatase non-receptor type 7 (Homo sapiens), P35236; recombinant HePTP phosphatase activity, OD absorbance; inhibition, % at 20 µM; 0.64% of 110,000 active; AID 521, 2006; in the data active = inhibition above about 50%;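 also: plate controls were vehicle for no effect and reference inhibitor for full effect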
Target sequence (P35236 whole entry, looked up): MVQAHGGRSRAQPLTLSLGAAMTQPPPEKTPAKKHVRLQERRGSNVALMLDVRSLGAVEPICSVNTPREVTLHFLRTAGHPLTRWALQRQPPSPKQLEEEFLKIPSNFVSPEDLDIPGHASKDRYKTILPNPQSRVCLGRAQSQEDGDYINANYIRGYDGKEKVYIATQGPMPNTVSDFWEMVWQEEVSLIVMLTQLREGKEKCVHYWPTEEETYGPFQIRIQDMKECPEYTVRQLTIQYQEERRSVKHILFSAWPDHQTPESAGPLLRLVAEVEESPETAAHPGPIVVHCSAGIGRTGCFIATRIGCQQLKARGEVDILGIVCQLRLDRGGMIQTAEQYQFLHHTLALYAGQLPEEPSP
MMP13 inh – human MMP13 inhibitors, primary screen, biochemical, FRET peptide cleavage; Collagenase 3 (Homo sapiens), P45452; inhibition, % at 4 µM; MMP-13 fTHP FRET cleavage, Mca fluorescence; 0.07% of 65,000 active;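 active = inhibition above the mean of compound-free control plate wells plus 3 SD, cut at about 14% in these data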;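 also: 0% = DMSO wells and 100% = wells with reference MMP-13 inhibitor after basal subtraction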
E coli WT exp – growth inhibitors of wild-type E. coli, primary screen, strain BW25113, expanded library, OD600. OD600 absorbance. growth inhibition, % at 100 µM. 0.15% of 98,000 active. AID 710, 2007;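 active = growth inhibition above about 50% at one test dose, limit read from the data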;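 also: growth measured after 20 h incubation at 37 °C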
DUSP1 inh – MKP-1 phosphatase inhibitors, primary screen, biochemical, in vitro; inhibition, %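 (compounds tested at a single concentration somewhere between 10 and 100 µM)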; 0.15% of 65,000 active; recombinant MKP-1, OMFP hydrolysis fluorescence; Dual specificity protein phosphatase 1 (Homo sapiens), P28562; AID 374, 2006;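 active = inhibition above about 50%, limit read from the data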;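 also: 0% = DMSO max control wells and 100% = wells with enzyme stopped by NaOH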
Ecoli tolC – growth inhibitors of E. coli tolC mutant, primary screen, strain BW25113 ΔtolC::kan, 384-well; AID 573, 2007; OD615; 2.2% of 65,000 active; growth inhibition, % at 10 µM (by protocol);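 active = growth inhibition at or above a cutoff equal to the mean over every tested compound plus 3 SD, cut at about 60% in these data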;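 also: growth measured after 20 h incubation at 37 °C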
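Test system: tolC-deleted E. coli BW25113 | Medium: LB with kanamycin 50 µg/mL | Compound dosing: Single concentration, 10 µM final per compound | Schedule: 37 °C, 20 h exposure | Measured by: OD at 615 nm | Evaluation: Percent growth inhibition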
* marks the source's active call; other numbers are inactive results; nt = no result shown.

SMILES	Cdc25B block	HePTP inh	MMP13 inh	E coli WT exp	DUSP1 inh	Ecoli tolC
CCN(CC)c1ccc(NC(=O)c2cc(Br)ccc2OC)cc1	nt	6	nt	nt	nt	nt
C=CCN1C(=O)/C(=C\c2ccc(-c3ccc([N+](=O)[O-])cc3C)o2)C(=O)NC1=S	nt	103*	nt	nt	nt	nt
COc1cc(Br)c(/C=C2\C(=O)N(c3ccc(S(N)(=O)=O)cc3)N=C2C)cc1OC	nt	-2	nt	nt	nt	nt
CCCSc1oc(-c2ccco2)nc1S(=O)(=O)c1ccccc1	-12	5	2	-8	4	84*
Clc1ccc(C(c2nnnn2C2CCCCC2)N(Cc2cccnc2)Cc2ccco2)cc1 (centres undefined)	-2	8	-2	nt	12	69*
CCN(CC)c1ccc(NC(=O)/C=C\c2ccccc2Cl)cc1	nt	104*	nt	-13	nt	nt
COC(=O)c1ccc(NC(=O)CN2CCN(c3ccc(Cl)cc3)CC2)cc1	-4	9	6	0	5	-22
CC(C)(C)NC(=O)C(c1ccco1)N(C(=O)Cn1nnc(-c2ccc(F)cc2)n1)c1cccc(F)c1 (centres undefined)	16	11	-5	2	32	67*
CC(C)N1C(=O)C(=Cc2c(N(C)Cc3ccccc3)nc3ccccn3c2=O)SC1=S	nt	-1	nt	nt	nt	nt
O=C(Nc1cccc(-c2nnc(-c3ccccc3)o2)c1)c1ccc(Br)o1	-7	7	-2	-12	33	84*
CCOc1cc(C)c(C(C)C)cc1S(=O)(=O)N1CC(C)OC(C)C1 (centres undefined)	-7	5	2	2	11	68*
CCOC(=O)Cc1c(C)nc2c(C#N)c[nH]n2c1=O	nt	nt	nt	-3	nt	nt
O=c1cc(-c2ccc([N+](=O)[O-])cc2)nc2cc(-c3ccc(F)cc3)[nH]n12	nt	12	nt	nt	nt	nt
CN1CCN(c2nc(-c3cccnc3)nc3ccccc23)CC1	-10	-3	2	11	4	0
Cc1ccc(-c2nnn(CC(=O)N(Cc3cccs3)C(C(=O)NC(C)(C)C)c3ccco3)n2)o1 (centres undefined)	2	0	-3	-8	17	69*
O=C(Nc1ccc(Cl)cc1)N(Cc1cccs1)Cc1cccs1	-8	4	2	-24	11	95*
O=C1C(Cl)=CC(=NS(=O)(=O)c2ccccc2)C=C1Cl	nt	87*	nt	nt	nt	nt
N#Cc1nc(COc2ccc(Br)cc2)oc1N1CCN(Cc2ccccc2)CC1	18	6	0	-20	-12	7
COc1ccc(-c2cc(-c3cc(F)ccc3O)[nH]n2)cc1OC	7	10	-4	3	17	81*
Cn1c2ccccc2c2nnc(SCC(=O)NCc3ccco3)nc21	nt	104*	nt	nt	nt	nt
Cc1cc(NC(=O)c2ccc(-c3ccc(Cl)cc3)o2)ccc1NC(=O)c1ccco1	nt	61*	nt	nt	nt	nt
C=CCNc1ncnc2c1[nH]c1ccc(Cl)cc12	nt	nt	nt	73*	nt	nt
COc1ccc(CC(=O)N2CCN(c3ccccn3)CC2)cc1OC	1	-2	-16	-1	-11	-6
O=C(Nc1ccccc1)NC1CCCCC1	nt	89*	nt	0	nt	nt
CCOc1ccc(/C=N\NC(=O)c2ccc(Br)cc2)c(O)c1	nt	102*	nt	nt	nt	nt
SMILES	Cdc25B block	HePTP inh	MMP13 inh	E coli WT exp	DUSP1 inh	Ecoli tolC
CC(C)C(c1nnnn1C1CCCCC1)N1CCc2ccccc21 (centres undefined)	nt	nt	nt	-1	nt	nt
O=S(=O)(N1CCCCC1)n1c(Cc2ccccc2)nc2ccccc21	-16	-2	6	2	-16	100*
Cc1ccc(C)c(SCC(=O)Nc2nnc(-c3ccccc3)o2)c1	-10	8	2	-7	-3	100*
CCOc1ccccc1N(CC(=O)NCCCOC)S(=O)(=O)c1ccccc1	nt	8	nt	nt	nt	nt
CCCOc1ccccc1/C=C1/C(=O)NN(c2ccccc2)C1=O	nt	-1	nt	nt	nt	nt
Cc1noc(C)c1S(=O)(=O)N(C)CC(=O)NCc1ccccc1	9	-10	3	0	8	-3
Fc1ccc(-c2cc(-c3ccccc3)nc(N/N=C\c3ccco3)n2)cc1	nt	-2	nt	nt	nt	nt
CCSc1nnc(NC(=O)CSc2nccn2-c2cc(C)cc(C)c2)s1	4	13	3	6	7	28
O=C1c2ccc(Oc3ccc4c(c3)C(=O)N(c3ccc(S)cc3)C4=O)cc2C(=O)N1c1ccc(S)cc1	nt	102*	nt	nt	nt	nt
CCSc1oc(-c2ccco2)nc1S(=O)(=O)c1ccccc1	nt	4	1	-8	-19	39
CCCc1cc(=O)oc2cc(C)cc(O)c12	nt	5	nt	22	nt	nt
CCOC(=O)C1=C(c2ccccc2)NC(=S)NC1c1ccc(SC)cc1 (centres undefined)	nt	6	nt	nt	nt	nt
CCC1(C)Cc2ccccc2-c2nc3n(c(=O)c21)CCCCC3 (centres undefined)	-13	2	7	2	6	100*
COc1ccccc1-c1cc(C(=O)NC(C)C)no1	-17	10	-6	-2	3	-2
NS(=O)(=O)c1ccc(NC(=S)NC(=O)c2sc3cc(F)ccc3c2Cl)cc1	nt	4	nt	nt	nt	nt
CC(=O)NC1=NC(=O)/C(=C/c2cc(C)n(-c3ccc(C(=O)O)cc3)c2C)S1	nt	61*	nt	nt	nt	nt
Cc1nc(N)sc1-c1csc(Nc2ccc(Cl)cn2)n1	9	-3	16*	-9	15	20
CCOc1cc(/C=C2/C(=N)N3N=C(CC)SC3=NC2=O)ccc1OC(=O)c1cccc([N+](=O)[O-])c1	nt	103*	nt	nt	nt	nt
COc1ccc(OC)c(/C=N/Nc2nc3cc(C)ccc3cc2C)c1	nt	5	nt	nt	nt	nt
O=C(c1cc2nc(-c3ccco3)cc(C(F)(F)F)n2n1)N1CCN(c2ccccc2)CC1	-9	3	-5	-7	24	71*
COc1c(Br)cc(/C=C2\SC(=S)NC2=O)cc1Br	nt	103*	nt	nt	nt	nt
O=C(/C=C/c1cccs1)Nc1ncc(Cc2ccc(F)cc2)s1	nt	3	nt	nt	nt	nt
Cc1ccc2c(c1)c1c(n2CC(O)Cn2c(C)nc3ccccc32)/C(=N\O)CCC1 (centres undefined)	3	-4	-11	3	31	78*
COc1ccc(CCNC(=O)C(=O)N2CCCCCC2)cc1OC	nt	7	nt	nt	nt	nt
Cn1cc(/C=C/c2nc3ccccc3c(=O)n2Cc2ccccc2)c2ccccc21	nt	104*	nt	nt	nt	nt
O=c1c2c(nc3cc(-c4ccc(Br)cc4)[nH]n13)CCS2	nt	52*	nt	nt	nt	nt
